Assay outcomes (PubChem BioAssay)
Beta cell apopt – inhibitors of cytokine-induced beta cell apoptosis, primary screen, luminescence | INS-1E cytokine-induced death, ATP luminescence, 48 h; percent of positive-control rescue, neutral wells zero | protection from apoptosis, % (test concentration not listed) | 0.8% of 300,000 active | AID 435005, 2010;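 active means Every replicate reaches about 75%, or at least half do and their mean reaches it too, limit read from the data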;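 further: higher means more ATP so stronger rescue from cytokine killing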
Mdm2 MdmX PPI – inhibitors of human Mdm2-MdmX association, primary screen, cell-based, luminescence, split luciferase, SaOS-2, uHTS | Protein Mdm4 (Homo sapiens) + E3 ubiquitin-protein ligase Mdm2 (Homo sapiens), … | AID 485346, 2010 | inhibition, % at 8 µM | SaOS-2 split-luciferase Mdm2/MdmX complementation | 3% of 330,000 active;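 active means inhibition of at least 50% at 8 µM in the primary screen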
Target sequence (O15151 whole entry, looked up): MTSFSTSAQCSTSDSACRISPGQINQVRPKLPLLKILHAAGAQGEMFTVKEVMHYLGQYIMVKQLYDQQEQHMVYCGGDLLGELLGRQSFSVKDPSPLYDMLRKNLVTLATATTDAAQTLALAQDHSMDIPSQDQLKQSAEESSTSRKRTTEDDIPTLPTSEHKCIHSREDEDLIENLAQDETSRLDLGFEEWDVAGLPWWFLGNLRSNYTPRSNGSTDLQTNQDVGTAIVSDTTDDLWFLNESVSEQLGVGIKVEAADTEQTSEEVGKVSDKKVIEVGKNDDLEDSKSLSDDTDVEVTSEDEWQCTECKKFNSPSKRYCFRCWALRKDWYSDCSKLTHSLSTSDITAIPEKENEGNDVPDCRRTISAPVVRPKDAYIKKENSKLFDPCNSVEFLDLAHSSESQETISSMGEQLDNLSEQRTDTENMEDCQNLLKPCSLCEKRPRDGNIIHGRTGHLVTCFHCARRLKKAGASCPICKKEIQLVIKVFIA
Target sequence (Q00987 whole entry, looked up): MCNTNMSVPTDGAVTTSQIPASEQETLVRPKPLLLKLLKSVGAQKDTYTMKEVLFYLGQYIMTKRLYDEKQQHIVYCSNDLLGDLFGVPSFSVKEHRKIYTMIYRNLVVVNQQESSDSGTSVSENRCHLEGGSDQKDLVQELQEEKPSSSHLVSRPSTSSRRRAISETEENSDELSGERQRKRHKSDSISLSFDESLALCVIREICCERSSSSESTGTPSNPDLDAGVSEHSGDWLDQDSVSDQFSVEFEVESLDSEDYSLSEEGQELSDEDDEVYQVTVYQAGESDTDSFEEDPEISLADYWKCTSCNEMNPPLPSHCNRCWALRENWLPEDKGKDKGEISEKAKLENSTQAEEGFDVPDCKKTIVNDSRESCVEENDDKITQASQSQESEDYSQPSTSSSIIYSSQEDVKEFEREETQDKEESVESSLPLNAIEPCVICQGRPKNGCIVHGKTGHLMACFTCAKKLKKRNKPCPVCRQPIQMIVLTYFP
CSC inhib – cancer stem cell viability inhibitors, primary screen, luminescence; cancer stem cell-like cells viability; inhibition, % at 7.5 µM; 1.1% of 300,000 active; AID 2717, 2010; in the data active means inhibition above about 75%; tested in HMLE shEcad cells
T cruzi repl – inhibitors of intracellular T. cruzi growth, primary screen, luminescence, NIH3T3 host cells | AID 1885, 2009 | inhibition, % (no concentration beside the values) | 1.4% of 300,000 active | T. cruzi beta-gal in NIH3T3, 90 h;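 active means mean inhibition across valid replicates above about 55%, limit read from the data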;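 further: signal also drops with host cell toxicity which is not excluded here; higher percent means less beta-gal luminescence so fewer parasites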
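assay system = mouse NIH/3T3 fibroblasts infected with β-gal-expressing T. cruzi Tulahuen C4 | input = 5,000 NIH/3T3 host cells per well | buffer or medium = DMEM plus 2% FBS | timing = 3 h host attachment, then at least 90 h co-culture | measured by = GalScreen luminescence, 60 min | evaluation = luminescence reflecting intracellular parasite burden, expressed as percent inhibition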
SKKanGAS inh – S. pyogenes SKKanGAS growth inhibitors in kanamycin, primary screen, streptokinase expression inhibitor project, SKKanGAS strain, BacTiter-Glo luminescence; inhibition, % at 7.5 µM; 1.3% of 300,000 active; 6 h;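 active means mean replicate score, as percent of positive control median, at least 50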;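 further: strain carries kanamycin resistance gene driven by streptokinase promoter and grows in 40 µg/ml kanamycin; loss of luminescence reflects streptokinase promoter inhibition or plain growth inhibition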
L major viab – Leishmania major promastigote growth inhibition, primary screen. inhibition, % at 10 µM. 9% of 200,000 active. Leishmania major promastigotes, resazurin fluorescence viability. AID 1063, 2008; in the data active means inhibition above about 50%;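 further: promastigotes grown with compound for 44 hours at 28 °C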
Of the large screens only hits and unclear results are named; the others gave an inactive call. In the library only some 9.4% were active in any assay of this set; here they are far more common.

c1ccc(CN2CCC(=NNc3nc4ccccc4[nH]3)CC2)cc1	none
COc1cc(/C=N/NC(=O)COc2c(C)cc([N+](=O)[O-])cc2C)ccc1OC(=O)c1ccccc1Br	L major viab 73
CCOC(=O)c1ccc(NC(=S)N(CCCN2CCN(C)CC2)Cc2cccs2)cc1	none
CCCCS/C(=C(/C#N)C(N)=O)c1cc2c([nH]1)CCCC2	L major viab 51
CN1CCN(C(=O)c2cnn3c(C(F)(F)F)cc(-c4ccc5c(c4)OCO5)nc23)CC1	L major viab 84
O=C(NNC(=O)c1cccs1)c1ccco1	none
O=C1C2C3c4ccccc4C(c4ccccc43)C2C(=O)N1c1cccnc1 (stereo unspecified)	L major viab 51
COc1cccc(-c2nnc(NC(=O)c3ccc(S(=O)(=O)N4CC(C)OC(C)C4)cc3)o2)c1 (stereo unspecified)	SKKanGAS inh 93, L major viab 99 (no result: Beta cell apopt)
CCn1cnc2c1c(=O)n(CC(=O)N1CCc3ccccc31)c(=O)n2Cc1ccccc1	none
O=C1C(=Cc2cccs2)C(=O)c2ccccc21	none
CCOC(=O)N/N=C(C)/C=C/c1ccco1	L major viab 84
CN(C)c1ccc(/C=C/C(O)=C2/C(=O)N(C)C3(C)CC2c2ccccc2O3)cc1 (stereo unspecified)	L major viab 66 (no result: Mdm2 MdmX PPI)
CCn1c(NC(=O)c2ccccc2F)c(-c2cccs2)c(=O)c2ccccc21	none (no result: L major viab)
Cn1c(SCc2ccccn2)nnc1-c1ccccc1	none (no result: Beta cell apopt)
Cc1ccccc1NC(=S)NC(=O)CCc1ccccc1	L major viab 100
CNC(=O)/C(C#N)=C/c1c(N2CCCCCC2)nc2ccccn2c1=O	none (no result: L major viab)
O=C(c1cnn2c(C(F)(F)F)cc(-c3cccs3)nc12)N1CCN(Cc2ccccc2)CC1	T cruzi repl 75
CCOC(=O)c1c(NC(=O)CSc2nnc(-c3ccccc3C)n2C)sc(C(C)=O)c1C	L major viab 73
c1ccc(C2(Cn3ccc4ccccc43)OCCO2)cc1	Beta cell apopt 114
Oc1ccc(C=Nc2ccc3ncccc3c2)c(O)c1	L major viab 93.3
C/C(=N\O)C1CCCCC1	none (no result: L major viab)
CCCCCCn1c(COc2ccccc2F)nnc1SCC(=O)N1c2ccccc2NC(=O)C1(C)C	L major viab 55 (no result: CSC inhib)
CCCn1c(=O)c(C(=O)NNC(=O)c2ccc(Cl)cc2Cl)c(O)c2ccccc21	SKKanGAS inh 69.6 (no result: L major viab)
O=C(NCCC1CCCCN1S(=O)(=O)c1ccccc1)C(=O)Nc1ccc(F)cc1F (stereo unspecified)	none (no result: Beta cell apopt, L major viab)
COc1ccc(C/C(N)=N/OC(C)=O)cc1OC	none
CCN(CC)c1ccc(N=Cc2ccccc2[N+](=O)[O-])cc1	Beta cell apopt 100, T cruzi repl 74
CC1CCCN(CC(=O)Nc2ccc(S(=O)(=O)N3CCCCCC3)cc2)C1 (stereo unspecified)	L major viab 84
COC(=O)c1ccccc1NC(=O)Cn1c(=O)n(Cc2ccccc2)c(=O)c2c(C)c(C)sc21	L major viab 89
Cc1ccc(S(=O)(=O)NCc2ccncc2)c(C)c1C	Beta cell apopt 116
CCc1ccc(NC(=O)CSCc2nc(N)nc(Nc3ccccc3CC)n2)cc1	none
Cc1nc(NC(=O)c2ccco2)sc1-c1csc(Nc2ccc(Cl)cc2)n1	CSC inhib 91
c1ccc(CN2CCN(Cc3nnc(-c4ccccc4)o3)CC2)cc1	L major viab 80
Brc1cccc(CNCCCN2CCOCC2)c1	none
CC(=O)Nc1ccc(N(C(=O)CNC(=O)c2ccco2)C(C(=O)NC2CCCC2)c2ccco2)cc1 (stereo unspecified)	none (no result: L major viab)
C=C(C)C1CC=C(C)/C(=N/NC(=O)c2ccccc2[N+](=O)[O-])C1 (stereo unspecified)	L major viab 63
CCOC(=O)c1[nH]cnc1N=Nc1c(O)ccc2ccccc12	Beta cell apopt 97 (no result: Mdm2 MdmX PPI)
CCC(NC(=O)CCc1nnc(-c2cc(C)on2)o1)C12CC3CC(CC(C3)C1)C2 (stereo unspecified)	none (no result: L major viab)
Cn1cnnc1SCC(=O)NCCc1ccc(Cl)cc1Cl	none
C[C@]12CC[C@@H]3c4ccc(O)cc4CC[C@H]3[C@@H]1CCC2=O	none
COCCOC(=O)c1c(C)oc2ccc(NS(=O)(=O)c3ccccc3)cc12	none
COc1cccc(-c2cc(C(=O)N3CCN(C(c4ccccc4)c4ccccc4)CC3)no2)c1	T cruzi repl 68
Cc1nc(NCCCn2ccnc2)c2oc3ccccc3c2n1	L major viab 88
NNc1nc(N)c2c(n1)-c1ccccc1CC21CCCC1	L major viab 100
CN(Cc1ccccc1)C(=O)c1cccc(NC(=O)c2ccco2)c1	L major viab 100
COCCn1c(=NC(=O)c2ccc(S(=O)(=O)N3CCOCC3)cc2)sc2cc(S(N)(=O)=O)ccc21	none (no result: L major viab)
Cc1ccc(/C=C/C(=O)Nc2ccc(Oc3ccccc3)cc2)o1	CSC inhib 88 (no result: Mdm2 MdmX PPI)
COC(=O)c1cccc2c1-c1ccccc1/C2=N\NC(N)=O	none (no result: L major viab)
OCCC1CN(Cc2cccn2-c2ccccn2)CCN1Cc1ccccc1 (stereo unspecified)	none
Cc1ccc(-c2nnc(Nc3ccc(O)cc3)c3ccccc23)cc1S(=O)(=O)NCCO	none (no result: L major viab)
Cc1ccc(CNC(=O)C2CSC3(C)CCC(=O)N23)cc1 (stereo unspecified)	none (no result: T cruzi repl, SKKanGAS inh, L major viab)
CC12CCC(C(=O)Nc3cc(Cl)ccc3Cl)(C(Br)C1=O)C2(C)C (stereo unspecified)	none
Cc1ccc(Oc2ccc(-c3nnc(-c4ccccc4)o3)cc2[N+](=O)[O-])cc1C	L major viab 59.7 (no result: Beta cell apopt, Mdm2 MdmX PPI, CSC inhib, T cruzi repl, SKKanGAS inh)
Cc1cc(C(F)F)nn1CC(=O)NC1C(=O)N2C(C(=O)O)=C(CSc3nnnn3C)CSC12 (stereo unspecified)	SKKanGAS inh 119
CC1=C(C(=O)O)N2C(=O)C(NC(=O)c3ccn(C)n3)C2SC1 (stereo unspecified)	none
Cc1ccc(S(=O)(=O)NN2C(=O)/C(=C/c3cccn3C)SC2=S)cc1	none (no result: Mdm2 MdmX PPI, T cruzi repl, SKKanGAS inh)
COc1ccccc1/C=C/C(=O)OCCN1CCOCC1	none
COCCCNC(=O)c1sc2ncn(CC(=O)Nc3ccc(C)c(Cl)c3)c(=O)c2c1C	none
COC(=O)c1cc(=O)n(Cc2ccc(F)cc2)c(=NCc2ccc(F)cc2)s1	none
